This is an account of results in ChEMBL document CHEMBL3784932, “Design, synthesis and docking studies of novel dipeptidyl boronic acid proteasome inhibitors constructed from αα- and αβ-amino acids” (Bioorg Med Chem Lett, 2016).

Experiment [1] in a line: Cytotoxicity against human ARH77 cells after 72 hrs by MTS assay. It counts as functional, cell-based. The conditions noted are these: ARH-77, 72 h. In a few lines: (§1)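 Cellular IC50 from a ten-concentration series, each concentration tested in triplicate.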
(Tetrazolium assays rely on reduction of a dye to a coloured formazan, in cell work by metabolically active cells.)

Experiment [2] is described as follows: Cytotoxicity against human U266 cells after 72 hrs by MTS assay. Type of experiment: functional, cell-based. The settings on record: U-266, 72 h. In a few lines: as §1
Experiment [3] is described as follows: Cytotoxicity against human RPMI8226 cells after 72 hrs by MTS assay. The settings on record: RPMI-8226, 72 h. It counts as functional, cell-based. In a few lines:
as §1

Experiment [4] concerns the target T1, Proteasome Macropain subunit MB1 (Homo sapiens, UniProt P28074).
T1 sequence (P28074 whole entry): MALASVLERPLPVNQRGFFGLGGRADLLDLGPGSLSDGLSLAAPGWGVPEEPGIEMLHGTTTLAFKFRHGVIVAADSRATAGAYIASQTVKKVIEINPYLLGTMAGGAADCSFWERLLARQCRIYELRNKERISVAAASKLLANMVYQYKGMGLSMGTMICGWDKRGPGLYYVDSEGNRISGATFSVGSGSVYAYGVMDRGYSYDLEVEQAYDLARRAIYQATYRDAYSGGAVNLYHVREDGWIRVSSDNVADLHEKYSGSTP
In words: Inhibition of chymotrypsin like activity of human erythrocyte-derived 20S proteasome preincubated for 10 mins using Suc-LLVY-AMC as substrate after 60 mins by fluorescence assay. The settings on record: for pIC50: read-out: IC50. In a few lines:
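Enzymatic IC50 from eight inhibitor concentrations, each point assayed in duplicate; β5 (chymotrypsin-like) subunit of human proteasome.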

The structures appear in SMILES notation. pIC50: −log10 of the molar value.

Turning to `COCCC(=O)N[C@@H](Cc1ccccc1)C(=O)N[C@@H](CC(C)C)B(O)O`, the pIC50 in experiment [1] was 8.04; in experiment [2], 7.94; in experiment [3], 8.14; in experiment [4], 8.07.
In the case of `O=C(N[C@@H](Cc1ccccc1)C(=O)N[C@H](CB(O)O)c1ccccc1)c1ccccc1`, in experiment [4], the IC50 result is “Not Active”.
Turning to `COCC(=O)N[C@@H](Cc1ccccc1)C(=O)N[C@@H](CC(C)C)B(O)O`, the pIC50 was 8.24 in experiment [1], 8.22 in experiment [2], 8.34 in experiment [3] and 8.20 in experiment [4].
For `CC(C)C[C@H](NC(=O)[C@H](Cc1ccccc1)NC(=O)CC(C)(C)C)B(O)O`, the figures for the pIC50 in experiment [1], in experiment [2] and in experiment [4] were 8.08, 8.10 and 8.33, respectively.
Regarding `CC(C)C[C@@H](NC(=O)CC(NC(=O)[C@H]1CCCc2ccccc21)c1cccc(F)c1)B(O)O` (some centres undefined), in experiment [4], the pIC50 is 8.99.
`CC(C)C[C@H](NC(=O)[C@H](Cc1ccccc1)NC(=O)C1CCCC1)B(O)O`: the pIC50 in experiment [1] is 8.41; in experiment [2], 8.61; in experiment [4], 8.32.
Consider `O=C(N[C@@H](Cc1ccccc1)C(=O)N[C@@H](CCc1ccccc1)CB(O)O)c1ccccc1`, for which the IC50 entry in experiment [4] is on record as “Not Active”.
With `CC(C)C[C@@H](CB(O)O)NC(=O)[C@H](Cc1ccccc1)NC(=O)c1ccccc1`, the IC50 entry in experiment [4] is listed as “Not Active”.
Turning to `O=C(N[C@@H](Cc1ccccc1)C(=O)N[C@H](CB(O)O)c1ccccc1)c1cnccn1`, the IC50 result in experiment [4] was “Not Active”.
In the case of `O=C(N[C@@H](Cc1ccccc1)C(=O)N[C@@H](CCc1ccccc1)CB(O)O)c1cnccn1`, the IC50 entry in experiment [4] is recorded as “Not Active”.
Regarding `CCCC(=O)N[C@@H](Cc1ccccc1)C(=O)N[C@@H](CC(C)C)B(O)O`, the pIC50 in experiment [1] was 8.10; in experiment [2], 8.07; in experiment [3], 8.25; in experiment [4], 8.16.
`CC(C)C[C@@H](CB(O)O)NC(=O)[C@H](Cc1ccccc1)NC(=O)c1cnccn1`: the IC50 entry in experiment [4] is listed as “Not Active”.
`CC(C)C[C@H](NC(=O)[C@H](Cc1ccccc1)NC(=O)[C@H]1CCCc2ccccc21)B(O)O`: in experiment [4], the pIC50 is 8.92.
For `CC(C)C[C@H](NC(=O)[C@H](Cc1ccccc1)NC(=O)c1cccc2c1CCCC2)B(O)O`, in experiment [4], the pIC50 was 8.80.
`CC(C)C[C@H](NC(=O)[C@H](Cc1ccccc1)NC(=O)c1cnccn1)B(O)O` [BORTEZOMIB]: the pIC50 in experiment [1] is 8.22; in experiment [2], 8.24.

One may read the pIC50 as −log10 of the IC50, conventionally taken in molar units.
